Active and inactive are the calls of the source. No cut-off for these calls is given here.
How the values were obtained:
CA46 [1] = assay: Antiproliferative activity against human CA46 cells assessed as reduction in cell viability after 72 hrs by MTT assay; assay type: functional, cell-based; conditions: CA46, 72 h
[2] = Antiproliferative activity against human RS4:11 cells assessed as reduction in cell viability after 72 hrs by MTT assay; assay type: functional, cell-based; conditions: RS4-11, 72 h
How it was run: (§1)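 Cells kept in RPMI-1640 (Jurkat, SEM, RS4;11) or DMEM (A549, HeLa, IGROV-1, HT-29) with 10% FBS plus penicillin/streptomycin. 8×10^3 cells per well were left 18 h at 37 °C in 5% CO2. Medium was then replaced with fresh medium holding graded compound concentrations from 10 mM DMSO stocks. Cells were incubated 72 h and viability read by MTT. IC50 is the mean ± SEM from dose–response curves of at least three independent experiments.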

Jurkat [3] = assay: Cell cycle arrest in human Jurkat cells assessed as accumulation at G2/M phase at 10 to 25 uM after 24 hrs by flow cytometry; assay type: functional, cell-based
How it was run: (§2)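 5×10^5 HeLa or Jurkat cells exposed to graded compound concentrations for 24 h. Cells were fixed in ice-cold 70% ethanol, lysed with RNase A/0.1% Triton X-100 buffer and stained with propidium iodide. DNA content was read by flow cytometry. Phase percentages are mean ± SEM of three independent experiments.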

CA46 [4] = assay: Cell cycle arrest in human CA46 cells assessed as reduction in mitotic index by Giemsa staining method relative to control; assay type: functional; design: scale not given: the % may be the effect or the level left
How it was run: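 CA46 Burkitt lymphoma cells grown in RPMI 1640 with 17% FBS and 2 mM L-glutamine at 37 °C, 5% CO2, treated 16 h. Cells were swollen 10 min in half-strength PBS, fixed in 0.5% acetic acid–1.5% ethanol, then spread from 25% acetic acid/75% ethanol. Slides were Giemsa-stained. Mitotic cells were those with condensed chromosomes and no nuclear membrane, with ≥200 cells counted per condition.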

CCRF-CEM = assay: Antiproliferative activity against human CEM cells assessed as reduction in cell viability after 72 hrs by MTT assay; assay type: functional, cell-based
HeLa [5] = assay: Effect on cell morphology in human HeLa cells assessed as disorganization of actin filament at 25 uM after 24 hrs by confocal microscopy relative to control; assay type: functional, cell-based
How it was run: (§3)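 After 24 h at 25 µM, HeLa cells were stained with anti-PCM1 and Alexa-conjugated secondary antibody, with phalloidin-tetramethylrhodamine B for actin and DAPI for nuclei. Cells were imaged by confocal microscopy at 60×.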

HT-29 = assay: Antiproliferative activity against human HT-29 cells assessed as reduction in cell viability after 72 hrs by MTT assay; assay type: functional, cell-based; conditions: HT-29, 72 h; how it was run: as §1
PBL [6] = assay: Cytotoxicity against PHA-stimulated human PBLs assessed as reduction in cell growth; assay type: cell-based
How it was run: (§4)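 Peripheral blood lymphocytes from healthy donors, tested either resting (no PHA) or PHA-stimulated. Value is the concentration reducing cell growth by 50%, mean ± SEM of three separate experiments.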

A549 = assay: Antiproliferative activity against human A549 cells assessed as reduction in cell viability after 72 hrs by MTT assay; assay type: functional, cell-based; conditions: A549, 72 h; how it was run: as §1
CA46 [7] = assay: Cell cycle arrest in human CA46 cells assessed as accumulation at G2/M phase at 5 times IC50 by flow cytometry; assay type: functional
HeLa [8] = assay: Antiproliferative activity against human HeLa cells assessed as reduction in cell viability after 72 hrs by MTT assay; assay type: functional, cell-based; how it was run: as §1
HeLa [9] = assay: Cell cycle arrest in human HeLa cells assessed as accumulation at G2/M phase at 25 uM after 24 hrs by flow cytometry; assay type: functional; how it was run: as §2
LoVo = assay: Antiproliferative activity against human LoVo cells assessed as reduction in cell viability after 72 hrs by MTT assay; assay type: functional, cell-based
Tubulin [10] = target: T1, Tubulin (Bos taurus, UniProt Q6B856+Q862L2+Q862F3); assay: Inhibition of bovine brain tubulin assessed as extent of assembly preincubated for 15 mins by turbidimetry
How it was run: (§5)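 Bovine brain tubulin at 10 µM (1.0 mg/mL) in 0.8 M monosodium glutamate pH 6.6 with 4% DMSO and varying compound was preincubated 15 min at 30 °C, then chilled. GTP was added to 0.4 mM final and the temperature jumped from 0 to 30 °C. Turbidity was followed at 350 nm, scoring either maximum rate or extent of assembly at 20 min.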

[11] = Antiproliferative activity against human SEM cells assessed as reduction in cell viability after 72 hrs by MTT assay; assay type: functional, cell-based; how it was run: as §1
HeLa [12] = assay: Effect on PCM1 protein in human HeLa cells assessed as accumulation of pericentriolar material at 25 uM after 24 hrs by immunofluorescence microscopy; assay type: functional, cell-based; how it was run: as §3
Jurkat [13] = assay: Cell cycle arrest in human Jurkat cells assessed as accumulation at G2/M phase after 24 hrs by flow cytometry; assay type: functional, cell-based; how it was run: as §2
Tubulin [14] = target: T1, Tubulin; assay: Inhibition of bovine brain tubulin assessed as rate of assembly preincubated for 15 mins by turbidimetry; how it was run: as §5
IGROV-1 = assay: Antiproliferative activity against human IGROV1 cells assessed as reduction in cell viability after 72 hrs by MTT assay; assay type: functional, cell-based; conditions: IGROV-1, 72 h; how it was run: as §1
HeLa [15] = assay: Cell cycle arrest in human HeLa cells assessed as accumulation at G2/M phase at 10 to 25 uM after 24 hrs by flow cytometry; assay type: functional, cell-based; how it was run: as §2
PBL [16] = assay: Cytotoxicity against resting human PBLs assessed as reduction in cell growth; assay type: cell-based; how it was run: as §4
HeLa [17] = assay: Cell cycle arrest in human HeLa cells assessed as accumulation at G2/M phase after 24 hrs by flow cytometry; assay type: functional, cell-based; how it was run: as §2
HeLa [18] = assay: Effect on cell morphology in human HeLa cells at 25 uM after 24 hrs using phalloidin staining by confocal microscopy; assay type: functional, cell-based; how it was run: as §3
HeLa [19] = assay: Disruption of microtubule network in human HeLa cells assessed as induction of spherical morphology at 25 uM after 24 hrs by immunofluorescence microscopy; assay type: cell-based
How it was run: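 HeLa cells exposed 24 h at 25 µM, fixed in cold 4% formaldehyde for 15 min, and stained with anti-β-tubulin plus Alexa-conjugated secondary antibody, with DAPI counterstain. Cells were imaged by confocal microscopy.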

Tubulin (Bos taurus) = Tubulin (Bos taurus) (UniProt Q6B856+Q862L2+Q862F3); assay: Displacement of [3H]colchicine from bovine brain tubulin at 500 uM after 10 mins by liquid scintillation counting

SMILES: COc1cccc(-c2c3c(c(OC)c4c2OCO4)[C@H]([C@H]2OC(=O)c4c2ccc(OC)c4OC)N(C)CC3)c1
- IC50 (CA46 [1]): 20 µM
- IC50 [2]: 7.1 µM
- Activity (Jurkat [3]): Active
- Activity (CA46 [4]): 28%
- IC50 (CCRF-CEM): 22.3 µM
- Activity (HeLa [5]): Active
- IC50 (HT-29): 36.1 µM
- IC50 (PBL [6]): > 200 µM
- IC50 (A549): > 100 µM
- Activity (CA46 [7]): >80%
- IC50 (HeLa [8]): 8.9 µM
- Activity (HeLa [9]): >80%
- IC50 (LoVo): 29.4 µM
- IC50 (Tubulin [10]): > 400 µM
- IC50 [11]: 13 µM
- Activity (HeLa [12]): Active
- Activity (Jurkat [13]): Dose-dependent effect
- IC50 (Tubulin [14]): 170 µM
- IC50 (IGROV-1): 57.2 µM
- Activity (HeLa [15]): Active
- IC50 (PBL [16]): > 200 µM
- Activity (HeLa [17]): Dose-dependent effect
- Activity (HeLa [18]): Active
- Activity (HeLa [19]): 70%
- inhibition (Tubulin (Bos taurus)): 38%
